Results: ChEMBL document CHEMBL3244174, “Synthesis and biological activity of some new furan quaternary salts” (J Med Chem, 1977)

What was measured:
Microsporum canis = test: Antifungal activity against Microsporum canis VM-200 USPHS assessed as growth inhibition by agar dilution method; type: functional
[1] = test system: Agrobacterium tumefaciens; test: Antibacterial activity against Agrobacterium tumefaciens NRRL B-36 assessed as growth inhibition after 24 hrs by dilution tube method; type: functional; conditions: NRRL B-36, 24 h
Outline: (§1)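 Broth tube dilution in Tryptone Soya Broth, duplicate tubes at each concentration. MIC (μg/ml) was the highest dilution preventing visible growth. Nitrofurantoin run under the same conditions.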

Staphylococcus aureus = test: Antibacterial activity against Staphylococcus aureus ATCC 6538 assessed as growth inhibition after 24 hrs by dilution tube method; type: functional; conditions: ATCC 6538, 24 h; outline: as §1
Enterococcus faecalis = test: Antibacterial activity against Streptococcus faecalis ATCC 10541 assessed as growth inhibition after 24 hrs by dilution tube method; type: functional; conditions: ATCC 10541, 24 h; outline: as §1
Escherichia coli = test: Antibacterial activity against Escherichia coli 114 assessed as growth inhibition after 24 hrs by dilution tube method; type: functional; conditions: Escherichia coli, 114, 24 h; outline: as §1
Histoplasma capsulatum = test: Antifungal activity against Histoplasma capsulatum RNSH Hi-70 1/2 assessed as growth inhibition by agar dilution method; type: functional
Nannizzia gypsea = test: Antifungal activity against Microsporum gypseum 153 CSTM assessed as growth inhibition by agar dilution method; type: functional
[2] = test system: Trichophyton mentagrophytes; test: Antifungal activity against Trichophyton mentagrophytes A-280 USPHS assessed as growth inhibition by agar dilution method; type: functional
Cryptococcus neoformans = test: Antifungal activity against Cryptococcus neoformans 103 assessed as growth inhibition by agar dilution method; type: functional
[3] = test system: Mycobacterium tuberculosis; test: Antibacterial activity against Mycobacterium tuberculosis H37Rv assessed as growth inhibition by serial dilution method; type: functional
Outline: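 M. tuberculosis H37Rv maintained on Lowenstein–Jensen medium; tested in Youman's medium by serial dilution.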

Klebsiella pneumoniae = test: Antibacterial activity against Klebsiella pneumoniae ATCC 10031 assessed as growth inhibition after 24 hrs by dilution tube method; type: functional; conditions: ATCC 10031, 24 h; outline: as §1
Trichophyton rubrum = test: Antifungal activity against Trichophyton rubrum 252 CSTM assessed as growth inhibition by agar dilution method; type: functional
Pseudomonas aeruginosa = test: Antibacterial activity against Pseudomonas aeruginosa ATCC 10145 assessed as growth inhibition after 24 hrs by dilution tube method; type: functional; conditions: ATCC 10145, 24 h; outline: as §1
Salmonella typhi = test: Antibacterial activity against Salmonella typhi 115 assessed as growth inhibition after 24 hrs by dilution tube method; type: functional, Salmonella enterica subsp. enterica serovar Typhi; conditions: Salmonella enterica, 115, 24 h
Outline: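 Dilution tube method in Tryptone Soya Broth; MIC (μg/ml) taken as highest dilution preventing visible growth; duplicates at every concentration; nitrofurantoin reference run under same conditions.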

Candida albicans = test: Antifungal activity against Candida albicans SKF 2270 assessed as growth inhibition by agar dilution method; type: functional

| SMILES | MIC (Microsporum canis) [µg/mL] | MIC [1] [µg/mL] | MIC (Staphylococcus aureus) [µg/mL] | MIC (Enterococcus faecalis) [µg/mL] | MIC (Escherichia coli) [µg/mL] | MIC (Histoplasma capsulatum) [µg/mL] | MIC (Nannizzia gypsea) [µg/mL] | MIC [2] [µg/mL] | MIC (Cryptococcus neoformans) [µg/mL] | MIC [3] [µg/mL] | MIC (Klebsiella pneumoniae) [µg/mL] | MIC (Trichophyton rubrum) [µg/mL] | MIC (Pseudomonas aeruginosa) [µg/mL] | MIC (Salmonella typhi) [µg/mL] | MIC (Candida albicans) [µg/mL] |
| --- | --- | --- | --- | --- | --- | --- | --- | --- | --- | --- | --- | --- | --- | --- | --- |
| Cc1cc(OCCCCCC[N+](C)(C)Cc2ccc(Br)o2)c(C(C)C)cc1Cl.Cc1ccc(S(=O)(=O)[O-])cc1 | 100 | 100 | 50 | 50 | > 200 | > 200 | 200 | 200 | 100 | 10 | 25 | 200 | 10 | > 200 | > 200 |
| C[N+](C)(CCCCCCCCOc1c(Br)cc(Br)cc1Br)Cc1ccc([N+](=O)[O-])o1.[Br-] | > 200 | 10 | 4 | 4 | > 200 | > 200 | > 200 | > 200 | 4 | 7.5 | 2 | > 200 | 2 | > 200 | > 200 |
| Cc1cc(OCC[N+](C)(C)Cc2ccc(Br)o2)c(C(C)C)cc1Cl.[Br-] | 100 | 25 | 9 | 25 | > 200 | 50 | > 200 | 100 | 50 | 10 | 25 | > 200 | 5 | 100 | > 200 |
| C[N+](C)(CCOc1ccc(Cl)cc1Cl)Cc1ccc(Br)o1.[Br-] | > 200 | > 200 | 100 | > 200 | > 200 | > 200 | > 200 | > 200 | > 200 | > 200 | 100 | > 200 | 50 | > 200 | > 200 |
| C[N+](C)(CCOc1c(Br)cc(Br)cc1Br)Cc1ccc(Br)o1.[Br-] | 100 | 100 | 25 | 25 | > 200 | 100 | > 200 | 100 | 50 |  | 25 | > 200 | 25 | > 200 | > 200 |
| C[N+](C)(CCCOc1c(Br)cc(Br)cc1Br)Cc1ccc(Br)o1.[Br-] | > 200 | 50 | 10 | 25 | > 200 | > 200 | > 200 | > 200 | 50 | 10 | 7.5 | > 200 | 4 | 100 | > 200 |
| C[N+](C)(CCCCOc1ccc(Cl)cc1)Cc1ccc(Br)o1.[Br-] | > 200 | 100 | 100 | 100 | 100 | > 200 | > 200 | > 200 | > 200 |  | 100 | > 200 | 50 | 100 | > 200 |
| C[N+](C)(CCCCOc1ccc(Cl)cc1)Cc1ccc([N+](=O)[O-])o1.[Br-] | > 200 | > 200 | 100 | > 200 | > 200 | > 200 | > 200 | > 200 | > 200 |  | 100 | > 200 | 100 | > 200 | > 200 |
| C[N+](C)(CCCCOc1ccccc1Cl)Cc1ccc(Br)o1.[Br-] | > 200 | > 200 | 100 | > 200 | > 200 | > 200 | > 200 | > 200 | > 200 |  | 100 | > 200 | 100 | > 200 | > 200 |
| C[N+](C)(CCCCCCCCCCOc1c(Br)cc(Br)cc1Br)Cc1ccc([N+](=O)[O-])o1.[Br-] | > 200 | 10 | 2 | 4 | > 200 | > 200 | > 200 |  | 4 | 7.5 | 4 | > 200 | 3 | > 200 | > 200 |
